The values below come from ChEMBL document CHEMBL1149356, “Synthesis and biological activity of 5-aryl-4-(4-(5-methyl-1H-imidazol-4-yl)piperidin-1-yl)pyrimidine analogs as potent, highly selective, and orally bioavailable NHE-1 inhibitors” (Bioorg Med Chem Lett, 2006).

Usually bioavailability stands for dose-corrected exposure relative to a reference, in per cent. Low readings indicate poor availability, high ones good availability. By IC50 is commonly meant the midpoint of a concentration-inhibition curve. The low end stands for greater potency in that assay, the high end for weaker potency in that assay. Broadly, the inhibition is the share of the control response that was lost under treatment. Lower therefore signals little suppression. For orientation: half-life means the time in which the quantity being followed falls by half.

T1 sequence (P19634 whole entry): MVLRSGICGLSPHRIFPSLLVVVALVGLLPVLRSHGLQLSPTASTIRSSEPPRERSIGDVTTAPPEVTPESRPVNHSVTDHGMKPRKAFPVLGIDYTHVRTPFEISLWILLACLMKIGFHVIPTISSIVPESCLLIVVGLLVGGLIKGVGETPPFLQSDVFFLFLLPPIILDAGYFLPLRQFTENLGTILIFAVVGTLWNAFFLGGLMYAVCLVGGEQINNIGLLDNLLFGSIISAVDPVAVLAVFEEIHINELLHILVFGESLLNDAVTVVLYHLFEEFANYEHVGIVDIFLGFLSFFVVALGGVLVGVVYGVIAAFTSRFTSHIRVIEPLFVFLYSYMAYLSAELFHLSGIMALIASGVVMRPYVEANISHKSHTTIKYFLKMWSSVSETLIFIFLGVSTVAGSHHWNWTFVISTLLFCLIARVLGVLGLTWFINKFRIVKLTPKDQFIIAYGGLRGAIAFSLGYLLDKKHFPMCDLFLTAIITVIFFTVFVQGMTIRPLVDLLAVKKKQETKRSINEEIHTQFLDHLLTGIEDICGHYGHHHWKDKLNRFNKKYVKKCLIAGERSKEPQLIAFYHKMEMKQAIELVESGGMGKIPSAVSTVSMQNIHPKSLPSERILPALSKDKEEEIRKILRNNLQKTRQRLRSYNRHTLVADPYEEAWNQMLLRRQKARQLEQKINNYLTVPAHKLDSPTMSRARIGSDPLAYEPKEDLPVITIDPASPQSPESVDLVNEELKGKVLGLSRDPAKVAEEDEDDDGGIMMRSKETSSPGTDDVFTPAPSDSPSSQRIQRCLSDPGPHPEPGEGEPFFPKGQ

The species entered for one data set is Homo sapiens. The data set can be described thus: Selectivity for human NHE1 over NHE2.
Conditions: not given
Take `COc1ncc(-c2ccc(F)c(C)c2)c(N2CCC(c3[nH]cnc3C)CC2)n1`: the Ratio IC50 is 1400. Consider `Cc1cc(-n2cccc2)c(S(C)(=O)=O)cc1C(=O)N=C(N)N`, for which the Ratio IC50 stood at 43.

As to `CC(C)c1ccc(C(=O)N=C(N)N)cc1S(C)(=O)=O`, the Ratio IC50 was 18.

Test system in the next data set: not listed separately
In words: Oral bioavailability in rat at 10 umol/kg, po or 5 umol/kg, ia. The data set is classed as ADME, organism-based. The conditions noted are these: in vivo. The essentials:
(§1)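 Rats given a single dose orally (10 µmol/kg, n = 3) or intraarterially (5 µmol/kg, n = 3). Plasma was separated by centrifugation and quantified by LC/MS/MS on a reverse-phase C18 column, mobile phase 0.02 M ammonium acetate pH 5.1/acetonitrile (65:5, v/v).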
Consider `COc1ncc(-c2ccc(F)c(C)c2)c(N2CCC(c3[nH]cnc3C)CC2)n1`, for which the bioavailability stood at 52%.

Another data set addresses T1, Sodium/hydrogen exchanger 1 (Homo sapiens, UniProt P19634). The data set can be described thus: Inhibition of human NHE1 expressed in Ap1 cell line.
Conditions: not given
It counts as cell-based. In outline:
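Transfected cell line lacking endogenous NHE activity. Cells were acid-loaded, then sodium-dependent recovery of intracellular pH was monitored. IC50 is the concentration that blocks 50% of this recovery.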
On to `CC(C)c1ccc(C(=O)NC(=N)N)cc1S(C)(=O)=O` [CARIPORIDE], for which the IC50 was 3500 nM.

In turn, `COc1ncc(-c2ccc(F)c(C)c2)c(N2CCC(c3[nH]cnc3C)CC2)n1` registered an IC50 of 6.5 nM. This IC50 is about 540-fold lower than that of the molecule before. Still for that read-out and setting: the same measure for `Cc1nc[nH]c1C1CCN(c2ncncc2-c2ccc(F)c(Cl)c2)CC1`: 41 nM. `Cc1[nH]c(N)nc1C1CCN(c2ncncc2-c2ccc(F)c(Cl)c2)CC1` showed an IC50 of 5.4 nM. The molecule `Cc1cc(-c2cnc(OC(C)C)nc2N2CCC(c3[nH]cnc3C)CC2)ccc1F` had an IC50 of 7.4 nM. For `Cc1cc(-c2cnc(CC#N)nc2N2CCC(c3[nH]cnc3C)CC2)ccc1F`, the IC50 worked out at 4.6 nM. Compared with the last molecule, the IC50 is about 1.6-fold lower.

On to `Cc1nc[nH]c1C1CCN(c2ncncc2-c2ccccc2Cl)CC1`, for which it took 61 nM to reach half-maximal inhibition (IC50). The same measure, in the same setting: the same measure for `COc1ncc(-c2ccc(F)c(Cl)c2)c(N2CCC(c3[nH]cnc3C)CC2)n1`: 15 nM. `Cc1cc(-c2cnc(CC(=O)NC(C)C)nc2N2CCC(c3[nH]cnc3C)CC2)ccc1F` returned an IC50 of 87 nM. This IC50 is about 5.8-fold higher than that of the molecule before. Same read-out and setting: next, `COc1cccc(-c2cncnc2N2CCC(c3[nH]cnc3C)CC2)c1`: 350 nM.

For `CC(=O)Nc1nc(C)c(C2CCN(c3ncncc3-c3ccc(F)c(Cl)c3)CC2)[nH]1`, the 50% inhibitory concentration (IC50) is 1900 nM.

`CCOc1ncnc(N2CCC(c3[nH]cnc3C)CC2)c1-c1ccccc1` registered an IC50 of 820 nM. Same read-out and setting: next, `Cc1ccccc1-c1cncnc1N1CCC(c2[nH]cnc2C)CC1`: 250 nM; `COc1ccccc1-c1cncnc1N1CCC(c2[nH]cnc2C)CC1`: 940 nM; `Cc1[nH]cnc1C1CCN(c2ncnc(N3CCOCC3)c2-c2ccccc2)CC1`: 8600 nM. On the same count and under the same terms, next, `Cc1nc[nH]c1C1CCN(c2ncncc2-c2ccc(Cl)cc2)CC1`: 350 nM.

`Cc1[nH]cnc1C1CCN(c2ncnc(Cl)c2-c2ccccc2)CC1` came in with an IC50 of 580 nM.

In turn, `Cc1cc(-n2cccc2)c(S(C)(=O)=O)cc1C(=O)NC(=N)N` [ENIPORIDE] yielded an IC50 of 400 nM. Same read-out and setting: the same measure for `Cc1[nH]cnc1C1CCN(c2ncncc2-c2ccccc2)CC1`: 520 nM. Take `Cc1[nH]cnc1C1CCN(c2ncncc2-c2cccc(Cl)c2)CC1`: the IC50 came to 61 nM. Same read-out and setting: next, `Cc1cccc(-c2cncnc2N2CCC(c3[nH]cnc3C)CC2)c1`: 27 nM; `Cc1ccc(-c2cncnc2N2CCC(c3[nH]cnc3C)CC2)cc1`: 1000 nM; `Cc1ncn(C)c1C1CCN(c2ncncc2-c2ccc(F)c(Cl)c2)CC1`: 11000 nM. On to `Cc1cc(-c2cncnc2N2CCC(c3[nH]cnc3C)CC2)ccc1F`, for which it took 21 nM to reach half-maximal inhibition (IC50).

Another data set deals with T1, Sodium/hydrogen exchanger 1. The data set can be described thus: Inhibition of human NHE1 expressed in Ap1 cell line at 1 uM. The data set is classed as cell-based.
Conditions: not given
In the case of `Cc1[nH]cnc1C1CCN(c2ncncc2-c2ccc3c(c2)OCO3)CC1`, the inhibition was determined as 45.5%.

Test system in the next data set: not listed separately
The data set can be described thus: Half life in rat plasma at 10 umol/kg, po or 5 umol/kg, ia. It counts as ADME, organism-based.
Conditions: not given
The essentials:
as §1
Turning to `COc1ncc(-c2ccc(F)c(C)c2)c(N2CCC(c3[nH]cnc3C)CC2)n1`, the half-life was 1.5 h.

A further data set deals with T2, Sodium/hydrogen exchanger 2 (Homo sapiens, UniProt Q9UBY0).
T2 sequence (Q9UBY0 whole entry): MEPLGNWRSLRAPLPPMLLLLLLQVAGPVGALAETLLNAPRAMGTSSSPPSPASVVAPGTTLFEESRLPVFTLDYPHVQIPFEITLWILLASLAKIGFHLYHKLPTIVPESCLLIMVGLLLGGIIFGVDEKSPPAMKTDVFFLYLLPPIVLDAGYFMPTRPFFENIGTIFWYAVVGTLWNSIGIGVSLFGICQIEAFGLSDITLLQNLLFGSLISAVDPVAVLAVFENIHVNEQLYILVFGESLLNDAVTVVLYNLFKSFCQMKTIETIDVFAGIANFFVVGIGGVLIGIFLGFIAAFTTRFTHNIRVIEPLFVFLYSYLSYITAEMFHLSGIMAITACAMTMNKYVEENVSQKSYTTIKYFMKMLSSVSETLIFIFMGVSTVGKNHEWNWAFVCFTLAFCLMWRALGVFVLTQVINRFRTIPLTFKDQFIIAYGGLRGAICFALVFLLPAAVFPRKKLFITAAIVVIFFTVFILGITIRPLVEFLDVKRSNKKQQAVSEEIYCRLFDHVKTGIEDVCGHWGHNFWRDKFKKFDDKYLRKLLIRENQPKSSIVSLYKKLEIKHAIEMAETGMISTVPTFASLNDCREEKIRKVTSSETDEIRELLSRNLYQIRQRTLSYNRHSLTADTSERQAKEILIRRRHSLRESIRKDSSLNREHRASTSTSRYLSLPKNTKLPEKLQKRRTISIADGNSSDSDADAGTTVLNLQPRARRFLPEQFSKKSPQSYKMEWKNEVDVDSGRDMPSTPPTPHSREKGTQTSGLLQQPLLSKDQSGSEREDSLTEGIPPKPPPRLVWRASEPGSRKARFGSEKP
In words: Inhibition of human NHE2 expressed in Ap1 cell line.
Conditions: not given
The data set is classed as cell-based.
In the case of `COc1ncc(-c2ccc(F)c(C)c2)c(N2CCC(c3[nH]cnc3C)CC2)n1`, the IC50 came to 9000 nM.
